# Results published in ChEMBL document CHEMBL1240347, “MK-7009, a potent and selective inhibitor of hepatitis C virus NS3/4A protease” (Antimicrob Agents Chemother, 2010).
# Key:
# Cathepsin S = Cathepsin S (Homo sapiens, UniProt P25774); experiment: Inhibition of human Cathepsin S
# Chymase = molecular target: T1, Chymase (Homo sapiens, UniProt P23946); experiment: Inhibition of human Chymase
# T1 sequence (P23946 whole entry): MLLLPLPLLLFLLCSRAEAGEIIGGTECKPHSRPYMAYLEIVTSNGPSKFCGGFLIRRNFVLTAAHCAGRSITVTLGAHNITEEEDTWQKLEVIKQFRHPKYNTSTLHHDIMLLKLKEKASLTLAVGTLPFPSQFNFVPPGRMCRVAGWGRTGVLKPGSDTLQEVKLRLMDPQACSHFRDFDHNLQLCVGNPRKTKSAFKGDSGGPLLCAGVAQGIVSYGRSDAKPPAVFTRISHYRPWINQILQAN
# Hepatitis C virus [1] = experiment: Antiviral activity against Hepatitis C virus containing NS3/4a Con1 sequence by transient cell-base protease activity; format: functional, organism-based, Hepacivirus hominis
# Hepatitis C virus [2] = experiment: Antiviral activity against Hepatitis C virus containing NS3/4a H77 sequence by transient cell-base protease activity; format: functional, organism-based, Hepacivirus hominis
# Hepatitis C virus [3] = experiment: Antiviral activity against Hepatitis C virus containing NS3/4a ps20 sequence by transient cell-base protease activity; format: functional, organism-based, Hepacivirus hominis
# Method in brief: (§1)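 Transient cell-based phenotype assay of protease activity, using NS3/4A sequences cloned from plasma of HCV-infected patients. EC50s were determined.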
# Hepatitis C virus [4] = experiment: Antiviral activity against Hepatitis C virus containing NS3/4a ps30 sequence by transient cell-base protease activity; format: functional, organism-based, Hepacivirus hominis; method in brief: as §1
# Hepatitis C virus [5] = experiment: Antiviral activity against Hepatitis C virus containing NS3/4a ps31 sequence by transient cell-base protease activity; format: functional, organism-based, Hepacivirus hominis; method in brief: as §1
# Hepatitis C virus [6] = experiment: Antiviral activity against Hepatitis C virus containing NS3/4a ps32 sequence by transient cell-base protease activity; format: functional, organism-based, Hepacivirus hominis; method in brief: as §1
# Hepatitis C virus [7] = experiment: Antiviral activity against Hepatitis C virus containing NS3/4a ps33 sequence by transient cell-base protease activity; format: functional, organism-based, Hepacivirus hominis; method in brief: as §1
# [8] = Inhibition of human Chymotrypsin
# Hepatitis C virus [9] = experiment: Antiviral activity against Hepatitis C virus containing NS3/D168Y protease mutant activity by TaqMan-based assay; format: functional, organism-based, Hepacivirus hominis
# Hepatitis C virus [10] = experiment: Antiviral activity against Hepatitis C virus containing NS3/A156T protease mutant activity by TaqMan-based assay; format: functional, organism-based, Hepacivirus hominis
# Method in brief: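 Panel of stable HCV replicon cell lines carrying NS3 protease mutations. Replicon RNA read out by a TaqMan-based assay, and EC50 values determined.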
# Hepatitis C virus [11] = experiment: Antiviral activity against Hepatitis C virus containing NS3/F43S protease mutant activity by TaqMan-based assay; format: functional, organism-based, Hepacivirus hominis
# [12] = Cytotoxicity against […] cells; format: cell-based; settings: HB1
# Hepatitis C virus [13] = experiment: Antiviral activity against Hepatitis C virus genotype 2a infected in […] cell by cell-based HCV replicon assay in presence of 10% fetal bovine serum; format: functional, organism-based, Hepacivirus hominis
# Hepatitis C virus [14] = experiment: Antiviral activity against Hepatitis C virus genotype 1b infected in […] cell by cell-based HCV replicon assay in presence of 50% normal human serum; format: functional, organism-based, Hepacivirus hominis
# Method in brief: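 Stable genotype 1b (con1) replicon cell line HB1, assayed in the presence of 50% normal human serum.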
# Hepatitis C virus [15] = experiment: Antiviral activity against Hepatitis C virus genotype 1b infected in […] cell by cell-based HCV replicon assay in presence of 10% fetal bovine serum; format: functional, organism-based, Hepacivirus hominis
# Method in brief: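 Stable genotype 1b (con1) replicon cell line HB1, assayed in medium with 10% fetal bovine serum.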
# [16] = Inhibition of Hepatitis C virus genotype 2a NS3/4A protease activity; set-up: species or system Hepatitis C virus subtype 2a
# Method in brief: (§2)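 Recombinant NS3/4A protease was expressed in and purified from E. coli. Inhibition was measured by a time-resolved, internally quenched fluorescence assay at low enzyme concentration. Kis were reported.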
# [17] = Inhibition of Hepatitis C virus genotype 1a NS3/4A protease activity; set-up: species or system Hepatitis C virus subtype 1a; method in brief: as §2
# [18] = Metabolic stability in dog liver assessed as drug level at 5 mg/kg, po after 24 hrs by LC/MS/MS analysis; format: ADME, organism-based, Canis lupus familiaris; set-up: dose 5 mg/kg, route oral; settings: read-out: Drug uptake
# Method in brief: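 Single oral dose in polyethylene glycol 400 (2.0 ml/kg). A liver biopsy (~200 μl) was taken under sedation and homogenized in 4 volumes of deionized water. Drug was quantified by LC/MS/MS after protein precipitation.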
# [19] = AUC (0-24 hrs) in rhesus monkey at 5 mg/kg, po by LC/MS/MS analysis; format: ADME, organism-based, Macaca mulatta; set-up: time < 24 hr, dose 5 mg/kg, route oral; settings: plasma
# Method in brief: (§3)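 Dosed orally as a solution in polyethylene glycol 400 (2.0 ml/kg), with n = 3. EDTA plasma was centrifuged off and held at −70°C. Drug levels were determined by LC/MS/MS following protein precipitation.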
# [20] = Cmax in dog at 5 mg/kg, po by LC/MS/MS analysis; format: ADME, organism-based, Canis lupus familiaris; set-up: dose 5 mg/kg, route oral; settings: in vivo; method in brief: as §3
# [21] = Cmax in rhesus monkey at 5 mg/kg, po by LC/MS/MS analysis; format: ADME, organism-based, Macaca mulatta; set-up: dose 5 mg/kg, route oral; settings: in vivo; method in brief: as §3
# [22] = Half life in dog at 2 mg/kg, iv by LC/MS/MS analysis; format: ADME, organism-based, Canis lupus familiaris; set-up: dose 2 mg/kg, route intravenous; settings: in vivo
# Method in brief: (§4)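 Fasted animals received an intravenous bolus in DMSO at 1.0 ml/kg (rat), 0.1 ml/kg (dog) or 0.1 ml/kg (rhesus), with n = 3. Blood was drawn into EDTA tubes, and plasma was separated by centrifugation and stored at −70°C. Drug was quantified by LC/MS/MS after protein precipitation.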
# [23] = Half life in rhesus monkey at 2 mg/kg, iv by LC/MS/MS analysis; format: ADME, organism-based, Macaca mulatta; set-up: dose 2 mg/kg, route intravenous; settings: in vivo; method in brief: as §4
# [24] = Volume of distribution in rhesus monkey at 2 mg/kg, iv by LC/MS/MS analysis; format: ADME, organism-based, Macaca mulatta; set-up: dose 2 mg/kg, route intravenous; settings: in vivo
# Method in brief: (§5)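 Fasted animals received an IV bolus in DMSO at 1.0 ml/kg for rats and 0.1 ml/kg for dogs and rhesus monkeys, at 2 mg/kg; n = 3 per species. Blood was drawn into EDTA tubes at set times, and plasma was separated by centrifugation and stored at −70°C. Drug was quantified by LC/MS/MS after protein precipitation.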
# [25] = Volume of distribution in dog at 2 mg/kg, iv by LC/MS/MS analysis; format: ADME, organism-based, Canis lupus familiaris; set-up: dose 2 mg/kg, route intravenous; settings: in vivo; method in brief: as §5
# [26] = Volume of distribution in rat at 2 mg/kg, iv by LC/MS/MS analysis; format: ADME, organism-based; set-up: dose 2 mg/kg, route intravenous; settings: in vivo; method in brief: as §5
# [27] = Plasma clearance in dog at 2 mg/kg, iv by LC/MS/MS analysis; format: ADME, organism-based, Canis lupus familiaris; set-up: dose 2 mg/kg, route intravenous; method in brief: as §4
# Hepatitis C virus [28] = experiment: Antiviral activity against Hepatitis C virus containing NS3/4a ps36 sequence by transient cell-base protease activity; format: functional, organism-based, Hepacivirus hominis; method in brief: as §1
# Hepatitis C virus [29] = experiment: Antiviral activity against Hepatitis C virus containing NS3/4a ps37 sequence by transient cell-base protease activity; format: functional, organism-based, Hepacivirus hominis; method in brief: as §1
# Hepatitis C virus [30] = experiment: Antiviral activity against Hepatitis C virus containing NS3/4a ps38 sequence by transient cell-base protease activity; format: functional, organism-based, Hepacivirus hominis; method in brief: as §1
# Hepatitis C virus [31] = experiment: Antiviral activity against Hepatitis C virus containing NS3/4a ps40 sequence by transient cell-base protease activity; format: functional, organism-based, Hepacivirus hominis; method in brief: as §1
# Hepatitis C virus [32] = experiment: Antiviral activity against Hepatitis C virus containing NS3/4a ps41 sequence by transient cell-base protease activity; format: functional, organism-based, Hepacivirus hominis; method in brief: as §1
# Pan troglodytes = experiment: AUC in chimpanzee at 10 mg/kg, po from 0 to 24 hrs by LC/MS/MS analysis; settings: in vivo
# [33] = system: Hepatitis C virus genotype 1b; experiment: Antiviral activity against Hepatitis C virus genotype 1b containing NS3/con1 protease mutant by TaqMan-based assay; settings: subtype 1b
# Sequence of Cathepsin S (P25774 whole entry): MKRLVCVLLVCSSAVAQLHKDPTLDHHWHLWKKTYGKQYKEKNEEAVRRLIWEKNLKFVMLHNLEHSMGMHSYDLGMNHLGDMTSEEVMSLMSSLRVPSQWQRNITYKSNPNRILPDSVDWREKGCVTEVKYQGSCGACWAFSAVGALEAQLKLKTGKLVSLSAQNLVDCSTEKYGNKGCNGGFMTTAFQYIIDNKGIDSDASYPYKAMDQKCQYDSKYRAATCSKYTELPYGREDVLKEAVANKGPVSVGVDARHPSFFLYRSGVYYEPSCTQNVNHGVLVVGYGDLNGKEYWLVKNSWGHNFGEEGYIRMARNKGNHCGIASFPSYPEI
compound,measurement,setting,value
CC[C@@H]1C[C@]1(NC(=O)[C@@H]1C[C@@H]2CN1C(=O)[C@H](C(C)(C)C)NC(=O)OCC(C)(C)CCCCc1cccc3c1CN(C3)C(=O)O2)C(=O)NS(=O)(=O)C1CC1 [VANIPREVIR],IC50,Cathepsin S,> 10000 nM
same,IC50,Chymase,> 10000 nM
same,EC50,Hepatitis C virus [1],4.1 nM
same,EC50,Hepatitis C virus [2],4.5 nM
same,EC50,Hepatitis C virus [3],2.9 nM
same,EC50,Hepatitis C virus [4],27 nM
same,EC50,Hepatitis C virus [5],3.4 nM
same,EC50,Hepatitis C virus [6],3.8 nM
same,EC50,Hepatitis C virus [7],9.5 nM
same,IC50,[8],520 nM
same,EC50,Hepatitis C virus [9],430 nM
same,EC50,Hepatitis C virus [10],200 nM
same,EC50,Hepatitis C virus [11],7.8 nM
same,EC50,[12],> 50000 nM
same,EC50,Hepatitis C virus [13],15 nM
same,EC50,Hepatitis C virus [14],13 nM
same,EC50,Hepatitis C virus [15],5 nM
same,Ki,[16],1 nM
same,Ki,[17],0.07 nM
same,concentration at 24 h,[18],0.6 µM
same,AUC(0-t) at 24 h,[19],50 nM·h
same,Cmax,[20],0.5 µM
same,Cmax,[21],0.01 µM
same,half-life,[22],1.2 h
same,half-life,[23],1.3 h
same,Vd,[24],0.4 L/kg
same,Vd,[25],0.3 L/kg
same,Vd,[26],1.9 L/kg
same,clearance,[27],0.66 L/h/kg
same,EC50,Hepatitis C virus [28],4.9 nM
same,EC50,Hepatitis C virus [29],6.5 nM
same,EC50,Hepatitis C virus [30],6 nM
same,EC50,Hepatitis C virus [31],2.9 nM
same,EC50,Hepatitis C virus [32],19 nM
same,AUC,Pan troglodytes,5200 nM·h
same,EC50,[33],1.6 nM
